Tests used:
Rattus norvegicus [1] = assay: Gastroprotective activity on stress-induced ulcers in male Wistar rats at 12.5 mg/kg upon intraperitoneal administration; format: functional
In short: (§1)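 Rats (160-180 g) fasted 24 h, given test compound ip in physiological saline; saline-only controls. After 1 h, restrained in net cage and immersed to xiphisternum in 21 °C water bath for 6 h, then killed and stomachs opened along greater curvature. Hemorrhagic ulceration scored 0-3; % protection = 100 − (treated total rating/saline rating)×100. Five rats per dose.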

Rattus norvegicus [2] = assay: Gastroprotective activity on stress-induced ulcers in male Wistar rats at 25 mg/kg upon intraperitoneal administration; format: functional; in short: as §1
Rattus norvegicus [3] = assay: Gastroprotective activity on stress-induced ulcers in male Wistar rats at 50 mg/kg upon intraperitoneal administration; format: functional; in short: as §1
Rattus norvegicus [4] = assay: Gastroprotective activity on stress-induced ulcers in male Wistar rats at 6.25 mg/kg upon intraperitoneal administration; format: functional; in short: as §1
[5] = Lethal dose in mice upon intraperitoneal administration;Value ranges from(5-9.8); format: toxicity, organism-based; details: mouse, in vivo, ip
Rattus norvegicus [6] = assay: Gastroprotective activity on stress-induced ulcers in male Wistar rats at 6.25 mg/kg upon intraperitoneal administration;the minimum effective dose = 125 ug/kg (protection 66%); format: functional
In short: (§2)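 Male Wistar rats (160-180 g), food-deprived 24 h, given compound ip in physiological saline; saline-only controls. After 1 h, restrained in net cage and immersed to xiphisternum in 21 °C water for 6 h. Stomachs removed and opened along greater curvature, hemorrhagic ulceration scored 0-3. % protection = 100 − (treated total rating / saline rating)×100. Five rats per dose.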

Rattus norvegicus [7] = assay: Gastroprotective activity on stress-induced ulcers in male Wistar rats at the specified ip dose of 12.5 mg/kg; format: functional; details: route intraperitoneal; in short: as §2
[8] = Lethal dose in mice upon intraperitoneal administration;Value ranges from(131.6-243.4); format: toxicity, organism-based; details: mouse, in vivo, ip

| SMILES | Protection (Rattus norvegicus [1]) | Protection (Rattus norvegicus [2]) | Protection (Rattus norvegicus [3]) | Protection (Rattus norvegicus [4]) | LD50 [5] | Protection (Rattus norvegicus [6]) | Protection (Rattus norvegicus [7]) | LD50 [8] |
| --- | --- | --- | --- | --- | --- | --- | --- | --- |
| CC(C)CC(NC(=O)C(O)C1OC(=O)CC1N)C1Cc2cccc(O)c2C(=O)O1 (centres undefined) | 76% | 76% | 83% | 17% |  |  |  |  |
| CC(=O)NC1CC(=O)OC1C(OC(C)=O)C(=O)NC(CC(C)C)C1Cc2cccc(OC(C)=O)c2C(=O)O1 (centres undefined) | 0% | 0% | 16% |  |  |  |  |  |
| CC(C)CC(NC(=O)C(O)C(O)C(N)CC(N)=O)C1Cc2cccc(O)c2C(=O)O1.Cl (centres undefined) |  | 100% | 100% |  | 7 mg/kg | 100% | 100% |  |
| CC(=O)NC1CC(=O)OC1C(OC(C)=O)C(=O)NC(CC(C)C)C1Cc2cccc(O)c2C(=O)O1 (centres undefined) | 0% | 16% | 16% |  |  |  |  |  |
| CC(C)CC(NC(=O)C(O)C1C=CC(=O)O1)C1Cc2cccc(O)c2C(=O)O1 (centres undefined) | 0% | 16% | 33% |  |  |  |  |  |
| COc1cccc2c1C(=O)OC(C(CC(C)C)NC(=O)C(O)C(O)C(N)CC(=O)O)C2 (centres undefined) | 66% | 83% | 83% | 50% |  |  |  |  |
| CC(C)CC(NC(=O)C(O)C(O)C(N)CC(=O)O)C(O)Cc1cccc(O)c1C(=O)[O-].[Na+] (centres undefined) | 16% | 50% | 50% |  |  |  |  |  |
| CC(C)CC(N)C1Cc2cccc(O)c2C(=O)O1.Cl (centres undefined) | 16% | 33% | 33% |  |  |  |  |  |
| CC(C)C[C@H](NC(=O)[C@@H](O)[C@@H](O)[C@@H](N)CC(=O)O)[C@@H]1Cc2cccc(O)c2C(=O)O1 | 76% | 100% | 100% | 56% |  |  |  | 179 mg/kg |
| CC(=O)NC1CC(=O)OC1C(O)C(=O)NC(CC(C)C)C1Cc2cccc(O)c2C(=O)O1 (centres undefined) | 16% | 33% | 66% |  |  |  |  |  |
| NC(CC(=O)O)C(O)C(O)C(=O)[O-].[Na+] (centres undefined) | 0% | 23% | 43% |  |  |  |  |  |
